pIC50: −log10 of the molar value.

Data set [1] has as its system Rattus norvegicus. The experiment in a line: Inhibition of […] of the rat after intravenous administration. It is filed as functional. As to conditions: read-out: ID50 (the source's name). Summed up:
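Rats given test compound intravenously. Plasma extravasation in the dura mater measured, n = 8-10. ID50 reported in mg/kg iv.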

The species entered for data set [2] is Oryctolagus cuniculus. Kind of data set: Displacement of [3H]diltiazem from rabbit skeletal muscle calcium channel. It is filed as tissue-based. The following applies: Muscle tissue.
Data set [3] has as its system Cavia porcellus. Kind of data set: Inhibition of SP- induced dermal guinea pig after peroral administration. The data set is classed as functional. The following applies: read-out: ID50 (the source's name). Summed up: (§1)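 Guinea pigs dosed orally with antagonist, then challenged 1 h later with intradermal substance P. Vascular leakage measured as extravasation of Evans blue dye. ID50 (mg/kg po) taken from dose-response data, 5-12 animals per data point.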

The species named for data set [4] is Oryctolagus cuniculus. The experiment in a line: Displacement of [3H]diltiazem from rabbit skeletal muscle calcium channel at 30 uM. It is filed as tissue-based. As to conditions: Muscle tissue. A general note: In a radioligand displacement assay an active substance lowers the binding of a labelled ligand.
For data set [5], the system named is Cavia porcellus. The experiment in a line: Inhibition of SP induced dermal guinea pig after peroral administration. The data set is classed as functional. As to conditions: read-out: ID50 (the source's name). Summed up:
as §1

The species entered for data set [6] is Rattus norvegicus. Kind of data set: Degradation of compound in incubations at 25 uM with normal rat liver microsomes after 4 hour relative to initial concentration of 1 uM. The data set is classed as functional. The essentials: (§2)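 Each compound incubated at 25 µM with normal rat liver microsomes, P-450 at 1.45 nM/mg microsomal protein. Remaining substrate sampled at 15 min, 1 h, 4 h and 24 h and expressed relative to an initial concentration of 1.0. Single determination (n = 1).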
Background: Microsomes from liver hold many membrane-bound enzymes, among them those of drug oxidation.

The species named for data set [7] is Rattus norvegicus. The experiment in a line: Degradation of compound in incubations at 25 uM with normal rat liver microsomes after 24 hour relative to initial concentration of 1 uM. The data set is classed as functional. The essentials:
as §2

Data set [8] is filed under the species Rattus norvegicus. Kind of data set: Degradation of compound in incubations at 25 uM with normal rat liver microsomes after 1 hour relative to initial concentration of 1 uM. It is filed as functional. The essentials:
as §2

A short description of data set [9]: Plasma volume of distribution of the 3 mg/kg in rat. The data set is classed as ADME, organism-based. Also on record: dose 3 mg/kg. Summed up:
(§3)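 Rats given compound intravenously and orally in solution. Three rats per time point sampled for plasma drug levels. Pharmacokinetic parameters calculated from the plasma concentration–time data using standard equations. Data reported as mean ± SEM.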

In data set [10] the test system is Rattus norvegicus. Kind of data set: Plasma concentration after 3 mg/kg peroral dosing in rat at 4 hr. It is filed as ADME, organism-based. Also on record: dose 3 mg/kg, route oral. As to conditions: in vivo, po.
In data set [11] the test system is Rattus norvegicus. Kind of data set: Plasma concentration after 3 mg/kg peroral dosing in rat at 8 hr. The data set is classed as ADME, organism-based. The arrangement: dose 3 mg/kg, route oral. As to conditions: in vivo, po.
A short description of data set [12]: Bioavailability in rat. It is filed as ADME, organism-based. The following applies: in vivo.
The subject of data set [13] is Rattus norvegicus. The experiment in a line: Plasma concentration after 3 mg/kg peroral dosing in rat at 2 hr. It is filed as ADME, organism-based. Also on record: dose 3 mg/kg, route oral. The following applies: in vivo, po.
Data set [14] concerns Rattus norvegicus. The experiment in a line: Plasma concentration after 3 mg/kg peroral dosing in rat at 1 hr. It is filed as ADME, organism-based. The arrangement: dose 3 mg/kg, route oral. As to conditions: in vivo, po.
The test system of data set [15] is Rattus norvegicus. Kind of data set: Plasma concentration of 3 mg/kg iv after 4 hr in rats. The data set is classed as ADME, organism-based. The arrangement: dose 3 mg/kg, route intravenous. The following applies: in vivo. The essentials:
as §3

Data set [16] deals with Rattus norvegicus. Kind of data set: Plasma concentration of 3 mg/kg iv after 6 hr in rats. Also on record: dose 3 mg/kg, route intravenous. The data set is classed as ADME, organism-based. As to conditions: in vivo. The essentials: as §3
Data set [17] concerns Rattus norvegicus. Kind of data set: Plasma concentration after 3 mg/kg peroral dosing in rat at 0.5 hr. Also on record: dose 3 mg/kg, route oral. The data set is classed as ADME, organism-based. As to conditions: in vivo, po.
The test system of data set [18] is Rattus norvegicus. The experiment in a line: Plasma concentration after 3 mg/kg peroral dosing in rat at 0.083 h. The arrangement: dose 3 mg/kg, route oral. As to conditions: in vivo, po. It is filed as ADME, organism-based.
The test system of data set [19] is Rattus norvegicus. The experiment in a line: Plasma concentration after 3 mg/kg peroral dosing in rat at 0.25 hr. It is filed as ADME, organism-based. The arrangement: dose 3 mg/kg, route oral. The following applies: in vivo, po.
Data set [20] in a line: Plasma clearance after intravenous administration iv dosing of 3 mg/kg in rat. It is filed as ADME, organism-based. Also on record: dose 3 mg/kg, route intravenous.
Data set [21] concerns Rattus norvegicus. Kind of data set: Plasma concentration of 3 mg/kg iv after 0.5 hr in rats. It is filed as ADME, organism-based. Also on record: dose 3 mg/kg, route intravenous. The following applies: in vivo. Summed up: as §3
A further data set has as its target Substance-P receptor (Homo sapiens, UniProt P25103). Kind of data set: Displacement of [125 I]-Tyr8 SP from the cloned human Tachykinin receptor 1 expressed in CHO cells. It is filed as cell-based.
Data set [22] relates to Rattus norvegicus. The experiment in a line: Plasma concentration of 3 mg/kg iv after 2 hr in rats. The following applies: in vivo. Also on record: dose 3 mg/kg, route intravenous. The data set is classed as ADME, organism-based. Summed up: as §3
Data set [23] relates to Rattus norvegicus. The experiment in a line: Plasma concentration of 3 mg/kg iv after 0.25 hr in rats. The arrangement: dose 3 mg/kg, route intravenous. The data set is classed as ADME, organism-based. As to conditions: in vivo. Summed up:
as §3

For data set [24], the system named is Rattus norvegicus. Kind of data set: Plasma concentration after 3 mg/kg peroral dosing in rat at 6 hr. As to conditions: in vivo, po. Also on record: dose 3 mg/kg, route oral. The data set is classed as ADME, organism-based.
Data set [25] relates to Rattus norvegicus. Kind of data set: Plasma concentration of 3 mg/kg iv after 1 hr in rats. It is filed as ADME, organism-based. The arrangement: dose 3 mg/kg, route intravenous. The following applies: in vivo. Summed up: as §3
For data set [26], the species on record is Rattus norvegicus. The experiment in a line: Degradation of compound in incubations at 25 uM with normal rat liver microsomes after 15 min relative to initial concentration of 1 uM. The data set is classed as functional. The essentials: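 Incubated at 25 µM with normal rat liver microsomes; P-450 at 1.45 nM/mg microsomal protein. Sampled at 15 min, 1 h, 4 h and 24 h. Remaining substrate reported relative to an initial level of 1.0, n = 1.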

Sequence of Substance-P receptor (P25103 whole entry): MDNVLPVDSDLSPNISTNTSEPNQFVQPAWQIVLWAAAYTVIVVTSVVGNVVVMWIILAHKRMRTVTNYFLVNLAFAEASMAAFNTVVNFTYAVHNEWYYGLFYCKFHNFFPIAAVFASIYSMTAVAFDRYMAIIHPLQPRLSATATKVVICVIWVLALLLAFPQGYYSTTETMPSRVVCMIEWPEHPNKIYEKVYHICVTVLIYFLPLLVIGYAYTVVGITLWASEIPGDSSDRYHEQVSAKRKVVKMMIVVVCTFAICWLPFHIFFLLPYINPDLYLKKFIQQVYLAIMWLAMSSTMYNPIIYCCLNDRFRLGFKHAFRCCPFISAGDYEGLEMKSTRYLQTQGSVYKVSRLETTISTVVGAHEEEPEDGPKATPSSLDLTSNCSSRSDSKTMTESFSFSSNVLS

As for `COc1ccccc1CN[C@H]1CCCN[C@H]1c1ccccc1` [CP-99994], the ED50 was 0.052 mg/kg in the data set with Rattus norvegicus [1] and 1.6 mg/kg in the data set on Cavia porcellus [3]. Also, the Binding affinity in the data set filed under Oryctolagus cuniculus [2] stood at 4 µM.

Turning to `NC(=O)CN1CCC[C@H](OCc2cc(C(F)(F)F)cc(C(F)(F)F)c2)[C@@H]1c1ccccc1`, the Binding affinity in the data set listed under Oryctolagus cuniculus [4] stood at 16%. Moreover, the ED50 with Cavia porcellus [5] amounted to 0.8 mg/kg.

As for `FC(F)(F)c1cc(CO[C@H]2CCCN(Cc3nc[nH]n3)[C@H]2c2ccccc2)cc(C(F)(F)F)c1`, the ED50 with Rattus norvegicus [1] worked out at 0.008 mg/kg; in the data set on Cavia porcellus [3], 0.4 mg/kg. Also, the Binding affinity in the data set listed under Oryctolagus cuniculus [2] is over 100 µM.

In the case of `FC(F)(F)c1cc(CO[C@H]2CCCN(Cc3c[nH]cn3)[C@H]2c2ccccc2)cc(C(F)(F)F)c1`, the figures for the Concentration in the data set listed under Rattus norvegicus [6], in the data set listed under Rattus norvegicus [7] and in the data set listed under Rattus norvegicus [8] were 0.55 µM, 0.18 µM and 0.72 µM, respectively. Besides, in the data set filed under Oryctolagus cuniculus [2], the Binding affinity amounted to 2.3 µM.

As usually defined, the Vd is the apparent volume that relates the amount in the body to the concentration in plasma or blood. Low values mean confinement near the circulation, high ones extensive tissue distribution. Usually bioavailability stands for the share of a dose that reaches the circulation, judged against a reference dose that is usually intravenous. A high value points to good availability. Usually clearance stands for the rate of elimination divided by the concentration. A lower clearance goes with inefficient removal. One may read the pIC50 as −log10 of the IC50, conventionally taken in molar units. Low values mean a large IC50, high ones a small IC50. In the case of `FC(F)(F)c1cc(CO[C@H]2CCCN(Cc3nnc[nH]3)[C@H]2c2ccccc2)cc(C(F)(F)F)c1`, the Vd in data set [9] turned out to be 2.6 L/kg. For the same molecule, the Concentration in the data set on Rattus norvegicus [10] was 11.2 ng/mL; in the data set on Rattus norvegicus [11], under 10 ng/mL; with Rattus norvegicus [13] it was 36.9 ng/mL; in the data set on Rattus norvegicus [14] it was 33.7 ng/mL; with Rattus norvegicus [15], 13.2 ng/mL; in the data set with Rattus norvegicus [16], under 10 ng/mL. The Concentration with Rattus norvegicus [17] came out at 35.1 ng/mL; with Rattus norvegicus [18], 40.1 ng/mL; in the data set with Rattus norvegicus [19], 116 ng/mL; with Rattus norvegicus [21], 581 ng/mL; in the data set with Rattus norvegicus [22], 71.3 ng/mL; in the data set on Rattus norvegicus [23] it was 826 ng/mL. Moreover, the values for the Concentration in the data set with Rattus norvegicus [24] and in the data set with Rattus norvegicus [25] were under 10 ng/mL and 304 ng/mL, respectively. In addition, the bioavailability in data set [12] stood at 18%. The molecule further registered a clearance in data set [20] of 44 mL/min/kg. Moreover, on Substance-P receptor, the pIC50 is 9.66.

For `FC(F)(F)c1cc(CO[C@H]2CCCN(Cc3nn[nH]n3)[C@H]2c2ccccc2)cc(C(F)(F)F)c1`, in the data set listed under Oryctolagus cuniculus [2], the Binding affinity was over 5 µM.

Molecule `FC(F)(F)c1cc(CO[C@H]2CCCN(Cc3cocn3)[C@H]2c2ccccc2)cc(C(F)(F)F)c1` showed a negative-log IC50 (pIC50) at Substance-P receptor of 9.00. The Binding affinity in the data set listed under Oryctolagus cuniculus [2] amounted to 23 µM. The Relative oncentration in the data set filed under Rattus norvegicus [26] amounted to 0.05 µM.

Values taken from ChEMBL document CHEMBL1129245, “N-heteroaryl-2-phenyl-3-(benzyloxy)piperidines: a novel class of potent orally active human NK1 antagonists” (J Med Chem, 1996).
